Data as given in ChEMBL document CHEMBL3425511 (J Med Chem, 2015).
The source made the active and inactive calls.

Assays:
Liver microsome [1] = test: (§1) Metabolic stability in rat liver microsomes assessed as compound remaining after 10 mins; assay type: ADME; conditions: microsomes, 10 min
Summary of the method: (§2)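 Compound incubated 10 min with liver microsomes of the stated species; amount of parent remaining reported as percent.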

Liver microsome [2] = test: (§3) Metabolic stability in human liver microsomes assessed as compound remaining after 10 mins; assay type: ADME; conditions: microsomes, 10 min; summary of the method: as §2
[3] = molecular target: T1, Transient receptor potential cation channel subfamily V member 1 (Homo sapiens, UniProt Q8NER1); test: Antagonist activity at recombinant human TRPV1 expressed in HEK293 cells assessed as inhibition of capsaicin-induced Ca2+ influx preincubated for 5 mins followed by capsaicin challenge; assay type: cell-based
Rattus norvegicus [4] = test: Reversal of complete freund's adjuvant-induced thermal hypersensitivity in po dosed Sprague-Dawley rat measured after 30 to 180 mins; assay type: functional, organism-based
Summary of the method: (§4)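 Male Sprague−Dawley rats (195−350 g), intraplantar CFA (100 μL, 1:1 CFA:saline) with testing 24 h later, or carrageenan-λ (200 μL, 10 mg/mL) with testing 3 h later. Radiant heat withdrawal latency, 10−15 s baseline, 20 s cutoff; rats with ≥25% latency drop kept. Oral dosing at 2.5 mL/kg. Percent reversal = (treatment − post)/(pre − post) × 100, scored blind.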

[5] = as §1; assay type: ADME; conditions: liver microsomes, read-out: Stability; summary of the method: as §2
[6] = as §3; assay type: ADME; conditions: liver microsomes, read-out: Stability; summary of the method: as §2
[7] = Oral bioavailability in rat at 10 mg/kg; assay type: ADME, organism-based; conditions: in vivo
Summary of the method: (§5)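 Oral dosing at 10 mg/kg as a solution of the sodium salt in 20% HPβCD, n = 4 animals per group.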

Rattus norvegicus [8] = test: Reversal of complete freund's adjuvant-induced thermal hypersensitivity in po dosed Sprague-Dawley rat after 60 mins; assay type: functional; summary of the method: as §4
[9] = Clearance in rat at 2 mg/kg, iv; assay type: ADME, organism-based; parameters: dose 2 mg/kg, route intravenous; conditions: in vivo
Summary of the method: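 Intravenous dosing at 2 mg/kg as a solution of the sodium salt in 20% HPβCD, n = 4 animals per group.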

[10] = Half life in rat at 10 mg/kg, po; assay type: ADME, organism-based; parameters: dose 10 mg/kg, route oral; conditions: in vivo; summary of the method: as §5
[11] = molecular target: T1, Transient receptor potential cation channel subfamily V member 1; test: Antagonist activity at recombinant human TRPV1 expressed in HEK293 cells assessed as inhibition of capsaicin-induced Ca2+ influx at 1 uM preincubated for 5 mins followed by capsaicin challenge relative to control; assay type: cell-based
Summary of the method: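 HEK293 cells stably expressing human TRPV1, loaded with Calcium 3 dye 35 min at 37 °C, then 25 min at room temperature. Compound added and Ca²⁺ read 5 min (FLIPR or FDSS) before capsaicin at ~EC80 (typically 0.020−0.030 μM final). Response normalised to 90 or 100 μM capsaicin (100%) and 0.6 pM (0%).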

Rattus norvegicus [12] = test: Reversal of complete freund's adjuvant-induced thermal hypersensitivity in Sprague-Dawley rat at 10 mg/kg, po measured after 30 to 180 mins; assay type: functional, organism-based; parameters: dose 10 mg/kg
Rattus norvegicus [13] = organism: Rattus norvegicus; test: Drug level in rat treated with (trans)-1-(2-{2-[2-(4-Trifluoromethyl-phenyl)-vinyl]-1H-benzoimidazol-5-yl}-phenyl)-ethanol; assay type: ADME, organism-based; conditions: in vivo
Rattus norvegicus [14] = test: Reversal of complete freund's adjuvant-induced thermal hypersensitivity in po dosed Sprague-Dawley rat measured at 30 mins; assay type: functional; summary of the method: as §4
Rattus norvegicus [15] = test: Reversal of complete freund's adjuvant-induced thermal hypersensitivity in po dosed Sprague-Dawley rat measured at 3 hrs; assay type: functional; summary of the method: as §4
Rattus norvegicus [16] = test: Reversal of complete freund's adjuvant-induced thermal hypersensitivity in po dosed Sprague-Dawley rat assessed as plasma concentration required to reach ED50 measured at 100 mins; assay type: functional
Summary of the method: (§6)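 Rats dosed orally 100 min before radiant-heat testing. For CFA, plasma taken right after behavioural testing; for carrageenan, taken from a separate group dosed identically. Blood collected on lithium heparin and centrifuged, plasma stored at −80 °C. Plasma levels matching ED50 and ED80 (EC50/EC80) computed from the dose−response data.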

Rattus norvegicus [17] = test: Reversal of complete freund's adjuvant-induced thermal hypersensitivity in po dosed Sprague-Dawley rat assessed as plasma concentration required to reach ED80 measured at 100 mins; assay type: functional; summary of the method: as §6
Rattus norvegicus [18] = test: Reversal of complete freund's adjuvant-induced thermal hypersensitivity in po dosed Sprague-Dawley rat measured at 100 mins; assay type: functional; summary of the method: as §4
Rattus norvegicus [19] = organism: Rattus norvegicus; test: Drug metabolism in rat assessed as formation of (trans)-1-(2-{2-[2-(4-Trifluoromethyl-phenyl)-vinyl]-1H-benzoimidazol-5-yl}-phenyl)-ethanone; assay type: ADME, organism-based; conditions: in vivo
Rattus norvegicus [20] = test: Reversal of complete freund's adjuvant-induced thermal hypersensitivity in Sprague-Dawley rat at 30 mg/kg, po measured after 30 to 180 mins; assay type: functional, organism-based; parameters: dose 30 mg/kg

T1 sequence (Q8NER1 whole entry): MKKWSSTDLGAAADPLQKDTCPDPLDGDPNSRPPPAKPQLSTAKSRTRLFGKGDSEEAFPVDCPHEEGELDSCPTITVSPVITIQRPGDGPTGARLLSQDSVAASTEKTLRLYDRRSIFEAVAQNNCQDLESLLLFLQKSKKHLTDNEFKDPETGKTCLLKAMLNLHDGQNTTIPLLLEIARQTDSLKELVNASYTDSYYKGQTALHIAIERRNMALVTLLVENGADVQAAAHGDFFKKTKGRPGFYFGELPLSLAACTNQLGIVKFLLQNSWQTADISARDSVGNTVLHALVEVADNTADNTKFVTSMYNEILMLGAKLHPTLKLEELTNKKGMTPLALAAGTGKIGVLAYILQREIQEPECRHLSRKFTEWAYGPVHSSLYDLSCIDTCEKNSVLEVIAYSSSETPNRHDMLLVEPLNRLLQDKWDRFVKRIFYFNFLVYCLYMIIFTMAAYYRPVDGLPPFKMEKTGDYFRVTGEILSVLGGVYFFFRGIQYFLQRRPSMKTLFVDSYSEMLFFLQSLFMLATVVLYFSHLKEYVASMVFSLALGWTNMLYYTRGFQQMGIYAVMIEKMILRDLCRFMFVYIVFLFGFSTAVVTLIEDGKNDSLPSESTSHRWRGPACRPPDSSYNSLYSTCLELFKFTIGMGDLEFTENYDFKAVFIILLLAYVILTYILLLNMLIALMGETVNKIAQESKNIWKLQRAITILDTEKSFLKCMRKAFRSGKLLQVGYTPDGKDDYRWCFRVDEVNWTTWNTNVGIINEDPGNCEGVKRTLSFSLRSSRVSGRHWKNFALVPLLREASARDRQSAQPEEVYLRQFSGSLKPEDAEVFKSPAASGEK

NS(=O)(=O)c1ccccc1-c1ccc2[nH]c(CCc3ccc(C(F)(F)F)cc3)nc2c1
Stability (Liver microsome [1]): Unstable | Stability (Liver microsome [2]): Unstable

CC(C)(O)c1ccccc1-c1ccc2[nH]c(/C=C/c3ccc(S(=O)(=O)C(F)(F)F)cc3)nc2c1
IC50 [3]: 19 nM | Activity (Rattus norvegicus [4]): inactive

CC(=O)c1ccccc1-c1ccc2[nH]c(/C=C/c3ccc(C(C)(C)C)cc3)nc2c1
IC50 [3]: 25 nM | remaining at 10 min [5]: 43% | remaining at 10 min [6]: 12%

CS(=O)(=O)Nc1ccccc1-c1ccc2[nH]c(/C=C/c3ccc(C(F)(F)F)cc3)nc2c1
bioavailability [7]: 65% | IC50 [3]: 10 nM | remaining at 10 min [5]: 50% | Activity (Rattus norvegicus [8]): Dose-dependent effect | ED50 (Rattus norvegicus [8]; Rattus norvegicus, Sprague-Dawley, po, 1 h): 4.3 mg/kg | remaining at 10 min [6]: 85% | clearance [9]: 13 mL/min/kg | half-life [10]: 4 h

CC(C)(O)c1ccccc1-c1ccc2[nH]c(C#Cc3ccc(C(F)(F)F)cc3)nc2c1
IC50 [3]: 4.5 nM | Stability (Liver microsome [1]): Stable | Stability (Liver microsome [2]): Stable

CC(C)(C)c1ccc(/C=C/c2nc3cc(-c4ccc(C(N)=O)cc4)ccc3[nH]2)cc1
inhibition [11]: 10%

NS(=O)(=O)c1ccccc1-c1ccc2[nH]c(C#Cc3ccc(C(F)(F)F)cc3)nc2c1
IC50 [3]: 20 nM

CC(C)(O)c1ccccc1-c1ccc2[nH]c(CCc3ccc(C(F)(F)F)cc3)nc2c1
IC50 [3]: 2.8 nM | remaining at 10 min [5]: 5% | remaining at 10 min [6]: 45%

CC(C)(O)c1ccccc1-c1ccc2[nH]c(/C=C/c3ccc(OC(F)(F)F)cc3)nc2c1
IC50 [3]: 5.9 nM | Stability (Liver microsome [1]): Stable | Stability (Liver microsome [2]): Stable | Activity (Rattus norvegicus [4]): inactive

CC(C)(C)c1ccc(/C=C/c2nc3cc(-c4ccccc4NS(C)(=O)=O)ccc3[nH]2)cc1
remaining at 10 min [5]: 29% | remaining at 10 min [6]: 9%

CS(=O)(=O)Nc1ccccc1-c1ccc2[nH]c(/C=C/c3ccccc3C(F)(F)F)nc2c1
inhibition [11]: 44%

CC(C)(O)c1ccccc1-c1ccc2[nH]c(/C=C/c3cccc(C(F)(F)F)c3)nc2c1
IC50 [3]: 4.9 nM | Activity (Rattus norvegicus [8]): 58%

CS(=O)(=O)Nc1ccccc1-c1ccc2[nH]c(/C=C/c3ccc(OC(F)(F)F)cc3)nc2c1
IC50 [3]: 17 nM | Stability (Liver microsome [1]): Stable | Activity (Rattus norvegicus [12]): inactive

CC(=O)Nc1ccc(-c2ccc3[nH]c(/C=C/c4ccc(C(C)(C)C)cc4)nc3c2)cc1
inhibition [11]: 10%

CC(C)(O)c1ccccc1-c1ccc2[nH]c(/C=C/c3ccc(Cl)cc3)nc2c1
IC50 [3]: 5.7 nM | Stability (Liver microsome [1]): Stable | Stability (Liver microsome [2]): Stable | Activity (Rattus norvegicus [4]): inactive

CC(C)(C)c1ccc(/C=C/c2nc3cc(-c4ccccc4C(N)=O)ccc3[nH]2)cc1
IC50 [3]: 40 nM

CC(C)c1ccc(/C=C/c2nc3cc(-c4ccccc4NS(C)(=O)=O)ccc3[nH]2)cc1
IC50 [3]: 9.2 nM

CC(C)(C)c1ccc(/C=C/c2nc3cc(-c4cccc(C(N)=O)c4)ccc3[nH]2)cc1
inhibition [11]: 12%

CC(=O)c1ccccc1-c1ccc2[nH]c(/C=C/c3ccc(C(F)(F)F)cc3)nc2c1
Drug metabolism (Rattus norvegicus [13]): metabolite_detected

CS(=O)(=O)Nc1ccccc1-c1ccc2[nH]c(/C=C/c3cccc(C(F)(F)F)c3)nc2c1
inhibition [11]: 48%

CS(=O)(=O)Nc1ccccc1-c1ccc2[nH]c(/C=C/c3ccc(OCC(F)(F)C(F)(F)F)cc3)nc2c1
inhibition [11]: 63%

NS(=O)(=O)c1ccccc1-c1ccc2[nH]c(/C=C/c3ccc(OC(F)(F)F)cc3)nc2c1
Stability (Liver microsome [1]): Unstable

CC(C)(C)c1ccc(CCCc2nc3cc(-c4ccccc4O)ccc3[nH]2)cc1
inhibition [11]: 6%

CC(C)(O)c1ccccc1-c1ccc2[nH]c(C#Cc3ccccc3)nc2c1
Activity (Rattus norvegicus [14]): 71% | bioavailability [7]: 13% | IC50 [3]: 2.8 nM | Stability (Liver microsome [1]): Stable | Activity (Rattus norvegicus [15]): 41% | Stability (Liver microsome [2]): Stable

NS(=O)(=O)c1ccccc1-c1ccc2[nH]c(/C=C/c3ccc(C(F)(F)F)cc3)nc2c1
Activity (Rattus norvegicus [16]): 1757 ng/mL | Activity (Rattus norvegicus [17]): 62788 ng/mL | ED50 (Rattus norvegicus [18]): 2.6 mg/kg | ED80 (Rattus norvegicus [18]): 10.3 mg/kg

CC(O)c1ccccc1-c1ccc2[nH]c(/C=C/c3ccc(C(F)(F)F)cc3)nc2c1 (stereo not given)
bioavailability [7]: 39% | remaining at 10 min [5]: 89% | Drug metabolism (Rattus norvegicus [19]): metabolite_detected | remaining at 10 min [6]: 97%

CC(C)(C)c1ccc(Cc2nc3cc(-c4ccccc4O)ccc3[nH]2)cc1
inhibition [11]: 6%

NS(=O)(=O)c1ccccc1-c1ccc2[nH]c(/C=C/c3cccc(OC(F)(F)F)c3)nc2c1
Stability (Liver microsome [1]): Unstable

Cc1ccc(-c2cc(C(F)(F)F)nn2-c2ccc(S(N)(=O)=O)cc2)cc1
Activity (Rattus norvegicus [20]): Active
